The text below walks through data of ChEMBL document CHEMBL4311938, “Sirtuin inhibition and anti-cancer activities of ethyl 2-benzimidazole-5-carboxylate derivatives” (Medchemcomm, 2019).

For assay [1], the target named is T1, NAD-dependent protein deacetylase sirtuin-1 (Homo sapiens, UniProt Q96EB6).
T1 sequence (Q96EB6 whole entry): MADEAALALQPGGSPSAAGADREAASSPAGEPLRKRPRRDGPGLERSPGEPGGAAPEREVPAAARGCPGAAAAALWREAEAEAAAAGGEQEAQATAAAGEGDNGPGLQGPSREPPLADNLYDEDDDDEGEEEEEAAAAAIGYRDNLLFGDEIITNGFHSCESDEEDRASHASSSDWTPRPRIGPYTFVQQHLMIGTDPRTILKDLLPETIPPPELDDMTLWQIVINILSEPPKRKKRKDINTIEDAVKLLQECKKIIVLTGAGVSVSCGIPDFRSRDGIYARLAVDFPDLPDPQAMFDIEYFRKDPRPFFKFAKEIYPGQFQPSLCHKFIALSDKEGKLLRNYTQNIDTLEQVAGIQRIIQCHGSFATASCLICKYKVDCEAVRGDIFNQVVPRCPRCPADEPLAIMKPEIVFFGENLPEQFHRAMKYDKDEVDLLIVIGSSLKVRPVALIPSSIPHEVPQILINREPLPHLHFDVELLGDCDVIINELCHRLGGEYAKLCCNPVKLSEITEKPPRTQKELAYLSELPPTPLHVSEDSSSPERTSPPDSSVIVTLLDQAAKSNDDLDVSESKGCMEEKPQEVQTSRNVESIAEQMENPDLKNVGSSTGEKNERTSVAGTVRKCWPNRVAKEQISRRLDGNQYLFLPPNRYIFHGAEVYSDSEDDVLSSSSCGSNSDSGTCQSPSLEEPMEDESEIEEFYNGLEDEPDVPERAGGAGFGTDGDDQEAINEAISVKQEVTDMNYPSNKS
As to the kind of experiment: Inhibition of human recombinant SIRT1 using p53 (379 to 382 residues) conjugated to AMC as substrate incubated for 45 mins in presence of NAD+ by fluorescence assay.

Assay [2] has as its target T2, NAD-dependent protein deacetylase sirtuin-3, mitochondrial (Homo sapiens, UniProt Q9NTG7).
T2 sequence (Q9NTG7 whole entry): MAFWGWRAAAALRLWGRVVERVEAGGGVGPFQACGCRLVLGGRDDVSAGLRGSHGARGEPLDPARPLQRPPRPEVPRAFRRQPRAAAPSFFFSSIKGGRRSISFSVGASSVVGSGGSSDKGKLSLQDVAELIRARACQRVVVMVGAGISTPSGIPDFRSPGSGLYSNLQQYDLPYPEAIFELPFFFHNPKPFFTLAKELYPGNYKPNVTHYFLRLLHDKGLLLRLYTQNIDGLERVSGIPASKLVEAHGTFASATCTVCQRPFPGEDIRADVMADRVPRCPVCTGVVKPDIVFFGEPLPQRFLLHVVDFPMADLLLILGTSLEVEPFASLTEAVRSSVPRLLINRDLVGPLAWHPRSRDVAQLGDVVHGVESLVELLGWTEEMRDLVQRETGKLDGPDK
As to the kind of experiment: Inhibition of human recombinant SIRT3 using p53 (317 to 320 residues) conjugated to AMC as substrate incubated for 45 mins in presence of NAD+ by fluorescence assay.

For assay [3], the target named is T3, NAD-dependent protein deacetylase sirtuin-2 (Homo sapiens, UniProt Q8IXJ6).
T3 sequence (Q8IXJ6 whole entry): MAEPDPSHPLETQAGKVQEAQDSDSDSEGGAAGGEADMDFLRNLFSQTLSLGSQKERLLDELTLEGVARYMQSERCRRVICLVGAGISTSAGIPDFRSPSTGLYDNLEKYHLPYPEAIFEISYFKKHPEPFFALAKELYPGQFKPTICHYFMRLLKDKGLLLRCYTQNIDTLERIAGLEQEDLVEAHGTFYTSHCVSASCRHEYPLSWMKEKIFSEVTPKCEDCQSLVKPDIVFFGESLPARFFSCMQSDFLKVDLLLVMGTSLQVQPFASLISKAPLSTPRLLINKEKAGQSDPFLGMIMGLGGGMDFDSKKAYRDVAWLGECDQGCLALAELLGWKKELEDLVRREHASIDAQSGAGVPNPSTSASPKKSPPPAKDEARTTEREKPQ
As to the kind of experiment: Inhibition of human recombinant SIRT2 using p53 (317 to 320 residues) conjugated to AMC as substrate incubated for 45 mins in presence of NAD+ by fluorescence assay.

The target in assay [4] is T4, NAD-dependent protein deacetylase sirtuin-2 (Homo sapiens) (UniProt Q8IXJ6).
T4 sequence (whole entry): T3 sequence (Q8IXJ6 whole entry)
Nature of the assay: Inhibition of SIRT2 in human H103 cells assessed as increase in acetylated alpha tubulin level at 5.83 uM after 72 hrs by Western blot analysis. In kind it is cell-based. An outline of the steps: (§1)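 H103 cells were seeded at 5 × 10^5 per well and treated either for 24 h or for 72 h. Lysates were run on SDS-PAGE and blotted to PVDF. Blocking in 5% skimmed milk with primary antibody was done overnight at 4 °C. HRP secondaries were anti-mouse 1:5000 and anti-rabbit 1:1000, 1 h at room temperature, with ECL detection. Acetylated protein was normalized to actin, then to total protein, then to untreated cells. Two independent experiments were run.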

The test system of assay [5] is H103. As to the kind of experiment: Induction of apoptosis in human H103 cells assessed as necrotic cells after 24 hrs by AnnexinV-FLTC/propidium iodide staining based flow cytometry (reference value: 7.49 %). In kind it is functional. Background: Flow cytometry measures light scatter and fluorescence of single cells or particles in a stream.
The test system of assay [6] is H103. Nature of the assay: Cell cycle arrest in human H103 cells assessed as accumulation at G2/M phase after 24 hrs by RNase/7-AAD staining based flow cytometry analysis (reference value: 36.5 %). In kind it is functional. An outline of the steps: (§2)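 H103 oral squamous carcinoma cells (ECACC) were seeded at 5 × 10^5 per well, left to adhere overnight and then treated for 24 h. Cells were trypsinized, washed in PBS and fixed in ice-cold 70% ethanol for 30 min at 4 °C. They were stained with RNase plus 7-AAD in staining buffer, and DNA content was read by imaging flow cytometry at 488 nm. G1 = 2N, G2/M = 4N.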

In assay [7] the test system is H103. Nature of the assay: Induction of apoptosis in human H103 cells assessed as early apoptotic cells after 24 hrs by AnnexinV-FLTC/propidium iodide staining based flow cytometry (reference value: 0.01 %). In kind it is functional.
The subject of assay [8] is H103. Nature of the assay: Induction of apoptosis in human H103 cells assessed as viable cells after 24 hrs by AnnexinV-FLTC/propidium iodide staining based flow cytometry (reference value: 29.4 %). In kind it is functional.
Assay [9] concerns H103. Nature of the assay: Induction of apoptosis in human H103 cells assessed as late apoptotic cells after 24 hrs by AnnexinV-FLTC/propidium iodide staining based flow cytometry (reference value: 1.32 %). In kind it is functional.
Assay [10] has as its target T5, NAD-dependent protein deacetylase sirtuin-3, mitochondrial (Homo sapiens) (UniProt Q9NTG7).
T5 sequence (whole entry): T2 sequence (Q9NTG7 whole entry)
As to the kind of experiment: Inhibition of SIRT3 in human H103 cells assessed as growth inhibition after 72 hrs by MTT assay. In kind it is cell-based. An outline of the steps: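 H103 cells (ECACC) were seeded at 5 × 10^3 per well and treated for 72 h with final DMSO below 1%. Viability was read by MTT: 4 h at 37 °C in 5% CO2, formazan dissolved in DMSO, absorbance at 570 nm. Proliferation was expressed as the ratio of treated to control absorbance. Experiments were run in triplicate. GI50 was determined.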
In general terms: Formazan colour is commonly taken as a measure of viable cells.

Assay [11] deals with H103. As to the kind of experiment: Cell cycle arrest in human H103 cells assessed as accumulation at G1 phase after 24 hrs by RNase/7-AAD staining based flow cytometry analysis (reference value: 38.8 %). In kind it is functional. An outline of the steps: as §2
Assay [12] concerns the target T6, NAD-dependent protein deacetylase sirtuin-1 (Homo sapiens) (UniProt Q96EB6).
T6 sequence (whole entry): T1 sequence (Q96EB6 whole entry)
Nature of the assay: Inhibition of SIRT1 in human H103 cells assessed as increase in acetylated p53 level at 32 uM after 24 hrs by Western blot analysis. In kind it is cell-based. An outline of the steps:
as §1
In general terms: A western blot detects proteins with antibodies after separation by electrophoresis.

The test system of assay [13] is H103. Nature of the assay: Cell cycle arrest in human H103 cells assessed as accumulation at S phase after 24 hrs by RNase/7-AAD staining based flow cytometry analysis (reference value: 18 %). In kind it is functional. An outline of the steps:
as §2

The target of assay [14] is T6, NAD-dependent protein deacetylase sirtuin-1 (Homo sapiens). Nature of the assay: Inhibition of SIRT1 in human H103 cells assessed as increase in acetylated p53 level at 5.83 uM after 72 hrs by Western blot analysis. In kind it is cell-based. An outline of the steps: as §1

The structures appear in SMILES notation. Calls of active or inactive are those of the source. The rule behind the calls is not given here.

For the compound `CCOC(=O)c1ccc2[nH]c(-c3ccc(OC(F)(F)F)cc3)nc2c1`, the IC50 in assay [1], in assay [2] and in assay [3] was more than 50 µM throughout.
On to `CCOC(=O)c1ccc2[nH]c(-c3ccc(Br)cc3)nc2c1`, for which the IC50 in assay [1] was more than 50 µM; in [2], more than 50 µM; in assay [3] it was 45.8 µM.
On to `CCOC(=O)c1ccc2[nH]c(-c3ccc4c(c3)OCO4)nc2c1`, for which the IC50 was 7.7 µM in assay [1], 9.8 µM in assay [2] and 5.6 µM in assay [3]. Besides, the inhibition result in [4] is “Active”. In addition, the Activity in the assay with H103 [5] turned out to be 11.3%; in the assay with H103 [6] it was 43.2%; in the assay with H103 [7] it was 0.04%; in the assay on H103 [8], 90.6%; in the assay on H103 [9], 7.82%; with H103 [11], 8.1%. Further, the Activity in the assay with H103 [13] was 20.3%. The concentration for 50% growth inhibition (GI50) in assay [10] was determined as 5.83 µM. In addition, the inhibition result in [12] and in assay [14] was “inactive” each time.
Turning to `CCOC(=O)c1ccc2[nH]c(-c3ccc(C(F)(F)F)cc3)nc2c1`, the IC50 in assay [1], in [2] and in [3] was more than 50 µM throughout.
For `CCOC(=O)c1ccc2[nH]c(-c3ccc(Cl)cc3)nc2c1`, the results for the IC50 in [1] and in assay [3] were 33.6 µM and 30.5 µM, respectively.

As usually defined, the IC50 is the concentration that inhibits the measured activity by half. As usually defined, the GI50 is the concentration at which growth is held to half of that of the control.
